The full list was thinned out, with hits kept by preference.
T cruzi growth-1: inhibitors of T. cruzi proliferation | T. cruzi beta-gal in NIH3T3, GalScreen luminescence, 90 h | inhibition, % at 8.34 µM | hit rate 5.9% among 77,000 | AID 624255;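 active means mean inhibition above about 93%, with at least 55% of replicates each passing it, limit read from the data, passing the limit was not always enough; inconclusive means only one of those two conditions holds; inactive means neither condition holds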
GASC1 inh: blocks human GASC-1 (KDM4C) demethylase activity. GST-KDM4C 2-372, H3K9me3 peptide, LANCE TR-FRET. inhibition, % at 12.5 µM. hit rate 0.15% among 96,000. Q9H3R0;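 active means mean replicate inhibition above about 25%, with at least 55% of replicates also reaching it, limit read from the data, passing the limit was not always enough; inconclusive means only one of those two conditions met; inactive means neither condition met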
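System – N-terminal GST-fused human GASC-1 (KDM4C) fragment, residues 2-372 · Input – enzyme final amount 10 nM · Technique – LANCE TR-FRET, Eu antibody, ULight-streptavidin, EDTA, ex 340 nm, em 618/671 nm · Medium – HEPES buffer, pH 7.5, plus ascorbate · Incubation – enzyme reaction 30 min, then detection 60 min, both room temperature · Reagent – H3K9me3 peptide with Fe(II)/2OG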
IDH1 R132H inh: IDH1 R132H (human) inhibition; O75874; IDH1 R132H reductase, diaphorase/resazurin fluorescence, 60 min; inhibition, % at 10 µM; hit rate 0.18% among 70,000; AID 624101; in the data active means inhibition above about 34%; inconclusive means no clear call, values can overlap the other calls; inactive means below about 11%;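 further: 0% = DMSO and 100% = no enzyme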
Target sequence (O75874 whole entry R132H): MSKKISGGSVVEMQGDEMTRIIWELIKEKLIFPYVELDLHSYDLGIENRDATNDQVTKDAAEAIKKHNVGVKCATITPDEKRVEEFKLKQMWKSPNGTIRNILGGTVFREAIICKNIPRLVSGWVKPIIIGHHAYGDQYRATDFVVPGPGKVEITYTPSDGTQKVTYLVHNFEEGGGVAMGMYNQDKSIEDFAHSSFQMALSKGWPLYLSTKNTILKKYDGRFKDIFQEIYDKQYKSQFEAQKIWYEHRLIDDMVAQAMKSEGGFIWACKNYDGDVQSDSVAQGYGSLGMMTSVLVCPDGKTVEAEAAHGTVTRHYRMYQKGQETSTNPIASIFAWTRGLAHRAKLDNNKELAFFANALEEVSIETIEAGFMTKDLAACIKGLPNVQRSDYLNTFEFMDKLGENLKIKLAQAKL
T cruzi growth-2: inhibitors of T. cruzi proliferation; hit rate 72% among 5,600; shares compounds with T cruzi growth-1; T. cruzi beta-gal in NIH3T3, GalScreen luminescence, 90 h; inhibition, % at 8.35 µM;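 active means mean replicate inhibition above about 95% and at least 55% of replicates individually reaching it, limit read from the data; inconclusive means only one of the two criteria is met; inactive means neither criterion is met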
T cruzi growth-3: inhibitors of T. cruzi proliferation; T. cruzi beta-gal in NIH3T3, GalScreen luminescence, 90 h; shares compounds with T cruzi growth-1; hit rate 21% among 5,600; inhibition, % at 2.09 µM; AID 651740;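 active means mean inhibition above about 95%, with at least 55% of replicates also reaching it, limit read from the data; inconclusive means meets just one of the two conditions; inactive means meets neither condition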;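 further: plate controls were neutral control median for no effect and positive control median for full effect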
NIH3T3 tox: NIH/3T3 (mouse) viability loss; cytotoxicity (signal decrease), % at 8.35 µM; AID 651742; hit rate 14% among 5,600; NIH/3T3 viability, CellTiter-Glo ATP luminescence, 90 h; shares compounds with T cruzi growth-1;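 active means mean signal decrease across replicates above about 35% based on untreated-well scatter, with enough replicates individually passing, limit read from the data; inconclusive means no rule stated though some were filed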;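 further: 0% = median of neutral control wells and 100% = median of positive control wells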
NIH3T3 tox 2: cytotoxicity in mouse NIH/3T3 fibroblasts; NIH/3T3 viability, CellTiter-Glo ATP luminescence, 90 h; shares compounds with T cruzi growth-1; AID 651744; inhibition, % at 24.9 µM; hit rate 56% among 5,600;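 active means mean loss of cell viability signal at or above a set limit, and enough replicates individually reaching it; inconclusive means meets only the mean limit or only the replicate share; inactive means meets neither condition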;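 further: 0% = median of neutral control wells and 100% = median of positive control wells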
An asterisk follows results filed as active; u = inconclusive; x = no result shown.

SMILES	T cruzi growth-1	GASC1 inh	IDH1 R132H inh	T cruzi growth-2	T cruzi growth-3	NIH3T3 tox	NIH3T3 tox 2
Cc1ccc(S(=O)(=O)N(C)C[C@@H]2Oc3ccc(NC(=O)Nc4ccc5c(c4)OCO5)cc3CC(=O)N([C@@H](C)CO)C[C@H]2C)cc1	29.6	0.3	2.8	x	x	x	x
Cc1nc(SC(C(=O)c2ccccc2)c2ccccc2)nc2c1CCCC2 (stereo unspecified)	x	x	0.3	x	x	x	x
C[C@H]1CN([C@@H](C)CO)S(=O)(=O)c2ccc(/C=C/c3ccccc3)cc2O[C@H]1CN(C)C(=O)Nc1cccc(F)c1	123.0*	0.0	0.3	106.1*	102.6*	38.8*	38.2*
COc1ccc(NC(=O)N(C)C[C@@H]2Oc3ncc(/C=C/c4ccccc4)cc3C(=O)N([C@H](C)CO)C[C@@H]2C)cc1	u	1.9	2.2	x	x	x	x
C[C@@H]1CN([C@@H](C)CO)C(=O)c2c(c3ccccc3n2C)-c2ccccc2CO[C@H]1CN(C)C(=O)Nc1ccc2c(c1)OCO2	105.4*	0.9	x	85.2	33.3	13.4	15.3
C[C@@H]1CN([C@H](C)CO)C(=O)c2cc(N(C)C)ccc2O[C@H]1CN(C)Cc1ccc(Oc2ccccc2)cc1	59.6	3.4	x	x	x	x	x
CN(C)C(=O)c1cccc(-c2ccc3c(c2)[C@@H]2[C@@H](CCN2C(=O)C2CCOCC2)[C@@H](CO)N3)c1	94.1	1.2	x	x	x	x	x
COc1cccc(C(=O)Nc2ccc3c(c2)OC[C@@H](C)N(CCc2ccccc2)C[C@H](C)[C@H](OC)CN(C)C3=O)c1	88.4	3.5	-0.9	x	x	x	x
CC(C)[C@@H]1NC(=O)[C@@H](Cc2c[nH]c3ccccc23)n2c1nc1ccccc1c2=O	x	x	0.1	x	x	x	x
Cc1coc(C)c1C(=O)CC1(O)C(=O)Nc2ccc(Br)cc21 (stereo unspecified)	x	x	0.5	x	x	x	x
Cc1cc(C)c(C#N)c(SCC(O)CS(=O)(=O)c2ccc(C(C)(C)C)cc2)n1 (stereo unspecified)	x	x	0.3	x	x	x	x
O=C(Nc1ccc(C(F)(F)F)cc1)Nc1ccc2c(c1)[C@H]1C[C@@H](CC(=O)N3CCc4ccccc4C3)O[C@@H](CO)[C@H]1O2	93.0	-0.7	0.4	x	x	x	x
CC1C=NC(S(=O)(=O)N2CC[C@H]3[C@@H](CO)N(C)c4ccc(-c5cccc(F)c5)cc4[C@H]32)=N1 (stereo partly specified)	89.3	1.7	x	x	x	x	x
O=C(C1CCC1)N1CCCCN2[C@H](CO)[C@H](c3ccc(C#CC4CCCC4)cc3)[C@@H]2C1	71.9	x	x	x	x	x	x
Cc1cc(I)ccc1NC(=O)Cn1ccc([N+](=O)[O-])n1	x	x	0.7	x	x	x	x
C[C@@H]1CN([C@@H](C)CO)C(=O)c2cc(NC(=O)Nc3ccc4c(c3)OCO4)ccc2O[C@@H](C)CCCCO[C@@H]1CN(C)C(=O)NC1CCCCC1	3.0	0.4	x	x	x	x	x
O=C(Nc1ccccc1)N1CCCCN2[C@H](C1)[C@H](c1ccc(-c3ccncc3)cc1)[C@@H]2CO	63.5	0.9	x	x	x	x	x
COc1cccc(C#Cc2ccc3c(c2)O[C@@H](CN(C)S(=O)(=O)c2ccccc2F)[C@@H](C)CN([C@@H](C)CO)S3(=O)=O)c1	u	7.2	0.6	101.8*	52.0	-3.3	8.7
C[C@H]1CN([C@@H](C)CO)C(=O)c2ccccc2-c2ccccc2CO[C@@H]1CN(C)C(=O)Nc1ccccc1C(F)(F)F	48.9	-0.1	-4.7	x	x	x	x
COc1ccc(-c2ccc([C@H]3[C@H]4CN(CC5CCOCC5)CCCCN4[C@H]3CO)cc2)cc1	-1.6	-0.3	x	x	x	x	x
C/C=C/c1ccc([C@H]2[C@@H](CO)N3CCCCN(C(=O)Nc4ccccc4F)C[C@@H]23)cc1	109.6*	-1.6	x	98.1*	51.6	-13.5	2.4
COc1cccc(NC(=O)N(C)C[C@@H]2Oc3cc(C#Cc4ccncc4)ccc3S(=O)(=O)N([C@@H](C)CO)C[C@H]2C)c1	-41.8	1.9	0.1	x	x	x	x
O=C(C[C@H]1CC[C@H]2[C@@H](COC[C@H](O)CN2Cc2ccccc2)O1)N[C@@H]1CCN(Cc2ccccc2)C1	98.5*	-1.8	x	99.0*	47.3	1.6	9.3

Compound activity as filed in PubChem BioAssay.
